Source: ChEMBL document CHEMBL1240373, “Glycerol monolaurate inhibits Candida and Gardnerella vaginalis in vitro and in vivo but not Lactobacillus” (Antimicrob Agents Chemother, 2010)
The source made the active and inactive calls.

Experiments:
Candida albicans [1] = assay: Antifungal activity against Candida albicans SC5314 assessed as => 3-log drop in number of fungal CFU/ml at 100 ug/ml after 4 to 8 hrs; format: functional, organism-based
How it was run: (§1)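 Candida species (C. albicans SC5314 and clinical isolates, C. glabrata, C. kefyr, C. parapsilosis, C. tropicalis, C. krusei) grown 24 h at 37°C with 200 rpm shaking in 25 ml Todd Hewitt broth with GML at 0, 50, 100 or 500 μg/ml. CFU were counted at time points by serial dilution and plating. Fungicidal was defined as a ≥3-log CFU/ml drop.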

Nakaseomyces glabratus = assay: Antifungal activity against Candida glabrata assessed as => 3-log drop in number of fungal CFU/ml at 500 ug/ml after 4 to 8 hrs; format: functional, organism-based; how it was run: as §1
Kluyveromyces marxianus = assay: Antifungal activity against Candida pseudotropicalis kefyr assessed as => 3-log drop in number of fungal CFU/ml at 100 ug/ml after 4 to 8 hrs; format: functional, organism-based; how it was run: as §1
Candida parapsilosis = assay: Antifungal activity against Candida parapsilosis assessed as => 3-log drop in number of fungal CFU/ml at 500 ug/ml after 4 to 8 hrs; format: functional, organism-based; how it was run: as §1
Candida tropicalis = assay: Antifungal activity against Candida tropicalis assessed as => 3-log drop in number of fungal CFU/ml at 500 ug/ml after 4 to 8 hrs; format: functional, organism-based; how it was run: as §1
Pichia kudriavzevii = assay: Antifungal activity against Candida krusei assessed as => 3-log drop in number of fungal CFU/ml at 500 ug/ml after 4 to 8 hrs; format: functional, organism-based; how it was run: as §1
Candida albicans [2] = assay: Antifungal activity against Candida albicans SC5314 clinical isolate at 100 ug/ml after 24 hrs; format: functional, organism-based; how it was run: as §1
Gardnerella vaginalis [3] = assay: Antibacterial activity against Gardnerella vaginalis assessed as => 3-log drop in number of fungal CFU/ml at 1 to 10 ug/ml after 24 hrs; format: functional, organism-based
Candida [4] = assay: Antifungal activity against Candida-mediated vaginal infection in woman at 0.5% treated via intravaginal gels every 12 hrs for 2 days measured post application; format: functional, organism-based; conditions: Vagina
How it was run: (§2)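 Double-blind randomized study. Women self-applied intravaginal gel (warming-gel vehicle) with 0, 0.5 or 5% GML every 12 h for 2 days. Swabs were taken before and just after the first dose and 12 h after the last dose, placed in 1 ml Todd Hewitt broth, serially diluted and plated on chocolate agar (37°C, 7% CO2, up to 3 days). Organisms were identified by colony features as CFU/ml secretions, visit 1 vs visit 2. Detection limit 10^2 CFU/ml.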

Gardnerella vaginalis [5] = assay: Antibacterial activity against Gardnerella vaginalis-mediated vaginal infection in woman at 0.5% treated via intravaginal gels every 12 hrs for 2 days measured post application; format: functional, organism-based; conditions: Vagina; how it was run: as §2
Lactobacillus [6] = assay: Antibacterial activity against Lactobacillus-mediated vaginal infection in woman at 0.5% treated via intravaginal gels every 12 hrs for 2 days measured post application; format: functional; conditions: Vagina; how it was run: as §2
Candida [7] = assay: Antifungal activity against Candida-mediated vaginal infection in woman at 5% treated via intravaginal gels every 12 hrs for 2 days measured post application; format: functional, organism-based; conditions: Vagina; how it was run: as §2
Gardnerella vaginalis [8] = assay: Antibacterial activity against Gardnerella vaginalis-mediated vaginal infection in woman at 5% treated via intravaginal gels every 12 hrs for 2 days measured post application; format: functional, organism-based; conditions: Vagina; how it was run: as §2
Lactobacillus [9] = assay: Antibacterial activity against Lactobacillus-mediated vaginal infection in woman at 5% treated via intravaginal gels every 12 hrs for 2 days measured post application; format: functional; conditions: Vagina; how it was run: as §2
Gardnerella vaginalis [10] = assay: Antibacterial activity against Gardnerella vaginalis-mediated vaginal infection in woman assessed as effect on vaginal pH at 0.5% treated via intravaginal gels every 12 hrs for 2 days measured post application; format: functional, organism-based; conditions: Vagina
How it was run: (§3)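 Women self-applied vaginal gels containing 0, 0.5 or 5% GML in a warming-gel vehicle every 12 h for 2 days. Vaginal pH was measured at visit 1 (before the first dose) and visit 2, and the two visits were compared.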

Gardnerella vaginalis [11] = assay: Antibacterial activity against Gardnerella vaginalis-mediated vaginal infection in woman assessed as effect on vaginal pH at 5% treated via intravaginal gels every 12 hrs for 2 days measured post application; format: functional, organism-based; conditions: Vagina; how it was run: as §3
Lactobacillus [12] = assay: Antibacterial activity against Lactobacillus-mediated vaginal infection in woman assessed as effect on vaginal pH at 0.5% treated via intravaginal gels every 12 hrs for 2 days measured post application; format: functional; conditions: Vagina; how it was run: as §3
Lactobacillus [13] = assay: Antibacterial activity against Lactobacillus-mediated vaginal infection in woman assessed as effect on vaginal pH at 5% treated via intravaginal gels every 12 hrs for 2 days measured post application; format: functional; conditions: Vagina; how it was run: as §3
Candida [14] = assay: Antifungal activity against Candida-mediated vaginal infection in woman assessed as effect on vaginal pH at 0.5% treated via intravaginal gels every 12 hrs for 2 days measured post application; format: functional, organism-based; conditions: Vagina; how it was run: as §3
Candida [15] = assay: Antifungal activity against Candida-mediated vaginal infection in woman assessed as effect on vaginal pH at 5% treated via intravaginal gels every 12 hrs for 2 days measured post application; format: functional, organism-based; conditions: Vagina; how it was run: as §3
Homo sapiens [16] = species: Homo sapiens; assay: Toxicity in woman with Candida-mediated vaginal infection assessed as adverse events at 5% treated via intravaginal gels every 12 hrs for 2 days measured post application; format: organism-based, Vagina; conditions: in vivo, other
Homo sapiens [17] = species: Homo sapiens; assay: Toxicity in woman with Gardnerella vaginalis-mediated vaginal infection assessed as adverse events at 5% treated via intravaginal gels every 12 hrs for 2 days measured post application; format: organism-based, Vagina; conditions: in vivo, other
Homo sapiens [18] = species: Homo sapiens; assay: Toxicity in woman with vaginal infection assessed as adverse events at 5% treated via intravaginal gels every 12 hrs for 2 days measured post application; conditions: in vivo, other

CCCCCCCCCCCC(=O)OCC(O)CO (stereo not drawn) [GLYCEROL MONOLAURATE]
Activity (Candida albicans [1]): Active | Activity (Nakaseomyces glabratus): Active | Activity (Kluyveromyces marxianus): Active | Activity (Candida parapsilosis): Active | Activity (Candida tropicalis): Active | Activity (Pichia kudriavzevii): Active | Activity (Candida albicans [2]): Active | Activity (Gardnerella vaginalis [3]): Active | Activity (Candida [4]): Active | Activity (Gardnerella vaginalis [5]): Active | Activity (Lactobacillus [6]): inactive | Activity (Candida [7]): Active | Activity (Gardnerella vaginalis [8]): Active | Activity (Lactobacillus [9]): inactive | Activity (Gardnerella vaginalis [10]): inactive | Activity (Gardnerella vaginalis [11]): inactive | Activity (Lactobacillus [12]): inactive | Activity (Lactobacillus [13]): inactive | Activity (Candida [14]): inactive | Activity (Candida [15]): inactive | Activity (Homo sapiens [16]): Non-toxic | Activity (Homo sapiens [17]): Non-toxic | Activity (Homo sapiens [18]): Non-toxic
